Entries after “also recorded” stand apart in the source; their conditions may differ. Non-standard residues stand in square brackets, D forms with d. Residues, ends and D or L forms follow the SMILES beside them. ξ: configuration not given here. ξT = CC(O)C(N)C(=O)O
Experiments:
[1] = tested on: PDZ domain; conditions: previous virtual screening; cited from earlier work
[2] = tested on: Wnt signaling (second axis formation); conditions: Xenopus, Wnt3A upstream of Dvl; cited from earlier work
[3] = biological target: T1, mouse Dvl1 PDZ domain (Mus musculus, UniProt P51141); assay: 15N HSQC NMR chemical shift perturbation titration; format: binding
T1 sequence (P51141 247-341): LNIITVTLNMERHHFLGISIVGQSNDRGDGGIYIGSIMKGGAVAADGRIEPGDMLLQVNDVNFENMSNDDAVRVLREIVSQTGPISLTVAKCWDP
Procedure, shortened: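 15N-labeled mouse Dvl1 PDZ domain (residues 247-341) at 0.2-0.3 mM in 100 mM potassium phosphate pH 7.5, 10% D2O, 0.5 mM EDTA; 15N HSQC at 600 MHz, 25 °C. Five titration points (ligand:protein 1 to 15); Arg322 shift perturbation tracked, reported at about 10 equivalents. One-site model with dilution correction and two-parameter nonlinear least-squares fit gave KD. μM values were rescaled against the reference inhibitor's earlier fluorescence KD.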

[4] = biological target: PDZ domain; conditions: fluorescence spectroscopy, earlier studies; cited from earlier work

## CC(O)C(N)C(=O)NCC(=O)NCC(=O)O (stereo not drawn) [NSC344681, ((((2-amino-3-hydroxybutanoyl)amino)acetyl)amino)acetic acid] (H-[ξT]-Gly-Gly-OH)
[1]
  binding to the PDZ domain: non-binders; also recorded: do not bind to the PDZ domain

## CC(NC(=O)C(OC(=O)C(C)NC(=O)OC(C)(C)C)C(C)C)C(=O)OC(C(=O)O)C(C)C (stereo not drawn) [NSC668036, 9,15-diisopropyl-2,2,6,12-tetramethyl-4,7,10,13-tetraoxo-3,8,14-trioxa-5,11-diazahexadec an-16-oic acid]
[2]
  second axis formation induced by Wnt3A: inhibited the second axis formation
[3]
  Kd: 27 mM
[3]; 10.4 equivalents of NSC668036
  Δδ chemical shift perturbation changes of Arg322: 0.035
[3]; NMR titration of 15N-labeled PDZ domain
  Exchange regime (in words): fast exchange regime
[3]; NSC668036, NMR KD versus fluorescence KD
  difference between KDs by NMR and by fluorescence: 114 fold
[3]; from intermediate exchange (++++) to fast exchange (+) with the PDZ domain
  Exchange regime: +
[4]
  Kd: 0.237 mM

## COC(=O)C(CON)C(=O)NC(=O)C(N)CON (stereo not drawn) [NSC119132, methyl 3-((2-amino-3-(aminooxy)propanoyl)amino)-2-((aminooxy)methyl)-3-oxopropanoate]
[1]
  binding to the PDZ domain: non-binders; also recorded: do not bind to the PDZ domain

— article PMC2648812 (Journal of computer-aided molecular design, 2008)
